Measurements reported in paper PMC7524064 (ESC Heart Failure, 2020).

Tests used:
[1] = system: human atrial trabeculae; assay: Contractility of human atrial trabeculae
In short: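 Right atrial appendage trabeculae came from patients undergoing aorto-coronary bypass and were held isometric. After about 30 min equilibration they were stretched to maximal steady-state twitch force and paced at 1 Hz. Test compound (1, 3, 10 μM) or KN93 (5 μM) was washed in for 20 min. Post-rest pauses were 10, 30 and 120 s. Developed and diastolic tension were normalized to each patient's vehicle control.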

[2] = system: human atrial cardiomyocytes; assay: Action potentials in human atrial cardiomyocytes; type: cell-based; conditions: RA608 1, 3, 10 μM; AIP
In short: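 Ruptured-patch whole-cell current clamp at room temperature on isolated human atrial cardiomyocytes from seven patients. Action potentials were recorded with vehicle, test compound at 1, 3 or 10 μM, or myristoylated AIP.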

[3] = system: murine ventricular cardiomyocytes; assay: Action potentials in murine ventricular cardiomyocytes; type: cell-based, mouse; conditions: RA608 1, 3, 10 μM; myristoylated AIP 2 μmol/L
[4] = system: human atrial cardiomyocytes; assay: Ca sparks and SR Ca leak, confocal line scans; type: cell-based; conditions: AIP (2 μM)
In short: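 Myocytes on laminin-coated chambers were loaded 15 min with 10 μmol/L Fluo-4 AM plus 0.02% (w/v) pluronic acid. They were superfused with normal Tyrode solution and imaged by laser-scanning confocal line scans at room temperature. Treatments were test compound at 1, 3 or 10 μM, or myristoylated AIP at 2 μM.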

## COc1ccc(S(=O)(=O)N(CCO)c2ccccc2CN(C)C/C=C/c2ccc(Cl)cc2)cc1 [KN93]
[1]; KN93 5 μmol/L, compared with RA608
  contraction amplitude after pause: comparable increase
[1]; KN93 (5 μM)
  diastolic tension normalized to vehicle: only a trend to decrease
[1]; RA608 1, 3, 10 μM, KN93 5 μM
  relaxation time (time to 80% of relaxation): neither RA608 nor KN93 resulted in significant alterations

## autocamtide‐2‐related autoinhibitory peptide [AIP]
[2]
  AP duration (APD50, APD80) vs vehicle: no significant effect
[3]
  AP duration (APD50): no significant effect
[4]
  SR Ca leak vs vehicle: significantly reduced
